Assay results as given in ChEMBL document CHEMBL1126127, “Nonprostanoid prostacyclin mimetics. 2. 4,5-Diphenyloxazole derivatives” (J Med Chem, 1992).

Assay: Inhibition of ADP-induced human platelet aggregation.
Format: functional
Procedure, shortened: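 ADP-induced aggregation of human platelets measured in platelet-rich plasma by aggregometry. Protocol follows earlier reports. IC50 values come from a single experiment or from the mean of duplicates.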

SMILES | IC50
c1ccc(-c2nc(CCc3cccc(OCC4N=NN=N4)c3)oc2-c2ccccc2)cc1 | 1.5 µM
O=C(O)COc1cccc(Cc2nc(-c3ccccc3)c(-c3ccccc3)o2)c1 | > 82 µM
O=C(O)CCCCCCCc1nc(-c2ccccc2)c(-c2ccccc2)o1 | > 88 µM
O=C(O)COc1ccc(Cc2nc(-c3ccccc3)c(-c3ccccc3)o2)cc1 | > 82 µM
O=C(O)CCCCOc1cccc(-c2nc(-c3ccccc3)c(-c3ccccc3)o2)c1 | 4.6 µM
O=C(O)CCCOc1cccc(-c2nc(-c3ccccc3)c(-c3ccccc3)o2)c1 | 80 µM
O=C(O)COc1ccccc1/C=C/c1nc(-c2ccccc2)c(-c2ccccc2)o1 | > 80 µM
O=C(O)CCCCOc1ccccc1-c1nc(-c2ccccc2)c(-c2ccccc2)o1 | > 77 µM
O=C(O)COc1cccc(CSc2nc(-c3ccccc3)c(-c3ccccc3)o2)c1 | 9.6 µM
O=C(O)C(CCCCCCCc1nc(-c2ccccc2)c(-c2ccccc2)o1)C(=O)O | > 76 µM
O=C(O)CCCCCCCCc1nc(-c2ccccc2)c(-c2ccccc2)o1 | 2.5 µM
CC(C)(Oc1cccc(CCc2nc(-c3ccccc3)c(-c3ccccc3)o2)c1)C(=O)O | > 75 µM
CC#CCC(C)[C@H](O)/C=C/[C@@H]1[C@H]2C/C(=C/CCCC(=O)O)C[C@H]2C[C@H]1O (stereo partly drawn) [ILOPROST] | 2 µM
O=C(O)CCCCCCCCCc1nc(-c2ccccc2)c(-c2ccccc2)o1 | > 80 µM
CCCCC[C@H](O)/C=C/[C@@H]1[C@H]2C/C(=C/CCCC(=O)O)O[C@H]2C[C@H]1O [EPOPROSTENOL] | 8 µM
O=C(O)CCc1cccc(CCc2nc(-c3ccccc3)c(-c3ccccc3)o2)c1 | 16 µM
O=C(O)COc1cccc(-c2nc(-c3ccccc3)c(-c3ccccc3)o2)c1 | > 84 µM
O=C(O)c1cccc(OCCCCc2nc(-c3ccccc3)c(-c3ccccc3)o2)c1 | > 77 µM
O=C(O)COc1cccc(C#Cc2nc(-c3ccccc3)c(-c3ccccc3)o2)c1 | 60 µM
O=C(O)/C=C/c1cccc(OCc2nc(-c3ccccc3)c(-c3ccccc3)o2)c1 | 14 µM
COc1ccc(CCc2nc(-c3ccccc3)c(-c3ccccc3)o2)cc1OCC(=O)O | > 75 µM
O=C(O)COc1cccc(OCc2nc(-c3ccccc3)c(-c3ccccc3)o2)c1 | 1.2 µM
O=C(O)CCc1cccc(OCc2nc(-c3ccccc3)c(-c3ccccc3)o2)c1 | > 80 µM
COc1ccc(/C=C/c2nc(-c3ccccc3)c(-c3ccccc3)o2)cc1OCC(=O)O | > 75 µM
COc1ccc(OCC(=O)O)cc1/C=C/c1nc(-c2ccccc2)c(-c2ccccc2)o1 | > 75 µM
O=C(O)CCCOc1cccc(/C=C/c2nc(-c3ccccc3)c(-c3ccccc3)o2)c1 | > 75 µM
O=C(O)CCCCCCc1nc(-c2ccccc2)c(-c2ccccc2)o1 | > 91 µM
O=C(O)c1cccc(OCCCc2nc(-c3ccccc3)c(-c3ccccc3)o2)c1 | > 80 µM
COc1c(CCc2nc(-c3ccccc3)c(-c3ccccc3)o2)cccc1OCC(=O)O | 1.4 µM

Other lines, results leading:

IC50 | SMILES
> 77 µM | O=C(O)CCCCOc1ccc(-c2nc(-c3ccccc3)c(-c3ccccc3)o2)cc1
0.18 µM | O=C(O)COc1cccc(/C=C\c2nc(-c3ccccc3)c(-c3ccccc3)o2)c1
10 µM | O=C(O)COc1ccc(/C=C/c2nc(-c3ccccc3)c(-c3ccccc3)o2)cc1
13 µM | O=C(O)COc1cccc(/C=C/c2nc(-c3ccccc3)c(-c3ccccc3)o2)c1
> 76 µM | O=C(O)CCCOc1cccc(Cc2nc(-c3ccccc3)c(-c3ccccc3)o2)c1
> 80 µM | O=C(O)CCCOc1ccccc1-c1nc(-c2ccccc2)c(-c2ccccc2)o1
40 µM | O=C(O)c1ccc(OCCCc2nc(-c3ccccc3)c(-c3ccccc3)o2)cc1
1.02 µM | O=C(O)CCCCCCCOc1nc(-c2ccccc2)c(-c2ccccc2)n1-c1ccccc1 [OCTIMIBATE]
> 74 µM | O=C(O)CCCCOc1ccccc1Cc1nc(-c2ccccc2)c(-c2ccccc2)o1
> 75 µM | O=C(O)CCCOc1ccccc1CCc1nc(-c2ccccc2)c(-c2ccccc2)o1
> 75 µM | COc1ccc(OCC(=O)O)cc1CCc1nc(-c2ccccc2)c(-c2ccccc2)o1
0.5 µM | COc1c(/C=C/c2nc(-c3ccccc3)c(-c3ccccc3)o2)cccc1OCC(=O)O
> 104 µM | O=C(O)CCCc1nc(-c2ccccc2)c(-c2ccccc2)o1
> 80 µM | O=C(O)CCCOc1ccc(-c2nc(-c3ccccc3)c(-c3ccccc3)o2)cc1
> 100 µM | O=C(O)CCc1nc(-c2ccccc2)c(-c2ccccc2)o1 [OXAPROZIN]
0.66 µM | O=C(O)/C=C/c1cccc(CCc2nc(-c3ccccc3)c(-c3ccccc3)o2)c1
> 100 µM | O=C(O)CCCCc1nc(-c2ccccc2)c(-c2ccccc2)o1
> 75 µM | O=C(O)CCCOc1ccc(/C=C/c2nc(-c3ccccc3)c(-c3ccccc3)o2)cc1
9 µM | O=C(O)COc1ccc(CCc2nc(-c3ccccc3)c(-c3ccccc3)o2)cc1
> 77 µM | O=C(O)c1ccc(OCCCCc2nc(-c3ccccc3)c(-c3ccccc3)o2)cc1
> 75 µM | O=C(O)CCCOc1ccccc1/C=C/c1nc(-c2ccccc2)c(-c2ccccc2)o1
> 80 µM | O=C(O)COc1ccccc1CCc1nc(-c2ccccc2)c(-c2ccccc2)o1
> 76 µM | O=C(O)CCCOc1ccc(Cc2nc(-c3ccccc3)c(-c3ccccc3)o2)cc1
4 µM | CC(Oc1cccc(CCc2nc(-c3ccccc3)c(-c3ccccc3)o2)c1)C(=O)O (stereo not drawn)
